# Source: ChEMBL document CHEMBL1121831 (1981)
# Columns and labels:
# Mus musculus [1] = assay: Compound is evaluated for activity against L1210 leukemia in mice, at dose 160 mg/kg expressed as T/C=15/9; format: functional
# Method in brief: (§1)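 B6D2F1 mice were inoculated ip with 10^5 L1210 cells on day 0. Test agents were given ip on days 1, 4 and 7 in 10% Tween 80 or a 1:1:8 emulphor-ethanol-water suspension; MTX was given ip as the disodium salt in water. Groups were mostly five mice. Read-out was median survival of treated vs control mice (days) and % increase in life span.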
# [2] = molecular target: Dihydrofolate reductase (Lactobacillus casei) (UniProt P00381); assay: Compound is evaluated for binding to Lactobacillus casei dihydrofolate reductase using kinetic assay; conditions: Lacticaseibacillus casei
# Chain of Dihydrofolate reductase (Lactobacillus casei) (P00381 whole entry): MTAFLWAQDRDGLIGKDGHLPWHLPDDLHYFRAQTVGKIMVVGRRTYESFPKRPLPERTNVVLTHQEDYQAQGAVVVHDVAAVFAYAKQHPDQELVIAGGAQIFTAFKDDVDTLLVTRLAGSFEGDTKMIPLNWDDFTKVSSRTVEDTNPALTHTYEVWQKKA
# CCRF-CEM (Homo sapiens) = assay: Percent inhibition of human lymphoblastic leukemia cell growth (48h) at 10 uM
# L1210 [3] = assay: Compound is evaluated for percent increase in life span against L1210 leukemia in mice, at dose 160 mg/kg; format: functional; conditions: Mus musculus
# Method in brief: (§2)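 B6D2F1 mice were inoculated ip with 10⁵ L1210 cells on day 0. Drug was given ip on days 1, 4 and 7 (q3d) as a suspension in 10% Tween 80 or 1:1:8 emulphor–ethanol–water, or as the disodium salt in water. The read-out was median survival of treated versus control mice (T/C, days), expressed as % increase in life span.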
# L1210 [4] = assay: Compound is evaluated for activity against L1210 leukemia in mice, at dose 160 mg/kg; format: functional, Mus musculus; method in brief: as §1
# [5] = molecular target: T1, Dihydrofolate reductase (Mus musculus) (UniProt P00375); assay: Compound is evaluated for binding to L1210 mouse leukemia cells dihydrofolate reductase using ligand-binding assay
# T1 sequence (whole entry): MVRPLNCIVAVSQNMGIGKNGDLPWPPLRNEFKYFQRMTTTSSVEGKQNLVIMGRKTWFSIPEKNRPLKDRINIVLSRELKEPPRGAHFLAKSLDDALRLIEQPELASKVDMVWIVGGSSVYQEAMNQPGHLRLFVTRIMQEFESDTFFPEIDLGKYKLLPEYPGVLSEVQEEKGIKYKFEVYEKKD
# L1210 [6] = assay: Compound is evaluated for percent increase in life span against L1210 leukemia in mice, at dose 80 mg/kg; format: functional; conditions: Mus musculus; method in brief: as §2
# CCRF-CEM [7] = assay: Compound is tested for the inhibition of growth of human lymphoblastic leukemia cells (CEM); format: functional; conditions: read-out: ID50 (the source's name)
# Method in brief: (§3)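 CEM human lymphoblastic and L1210 murine leukemia cells were grown in culture with drug for 48 h, at concentrations up to 10 μM. The read-out was growth inhibition, given as ID50 or, where ID50 was not reached, as percent inhibition at 10 μM. Values are averages of triplicate experiments.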
# L1210 [8] = assay: Compound is evaluated for activity against L1210 leukemia in mice, at dose 80 mg/kg; format: functional, Mus musculus; method in brief: as §1
# L1210 [9] = assay: Compound is tested for the inhibition of growth of murine leukemia cells (L1210); format: functional; conditions: Mus musculus, read-out: ID50 (the source's name); method in brief: as §3
# Mus musculus [10] = assay: Compound is evaluated for activity against L1210 leukemia in mice, at dose 80 mg/kg expressed as T/C=11/9; format: functional; method in brief: as §1
# L1210 [11] = assay: Compound was tested for the inhibition of growth of murine leukemia cells (L1210); format: functional; conditions: Mus musculus, read-out: ID50 (the source's name); method in brief: as §3
# CCRF-CEM [12] = assay: Compound was tested for the inhibition of growth of human lymphoblastic leukemia cells (CEM); format: functional; conditions: read-out: ID50 (the source's name); method in brief: as §3
# [13] = molecular target: T1, Dihydrofolate reductase (Mus musculus); assay: Affinity for mammalian (L1210 mouse leukemia) dihydrofolate reductase
# Method in brief: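 Partially purified DHFR from L1210 cells, diluted 8-fold in 0.1 M KH2PO4 (pH 6.2) with 0.1% BSA and 1 mM NADPH, then held on ice 5 min. Competition with [3H]MTX over serial 5-fold dilutions starting from a 6 μM solution, 5 min at 0 °C. Unbound ligand removed with Norite charcoal and the supernatant counted; ID50 (50% drop in bound label) read from a logit-log plot.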
# [14] = molecular target: Dihydrofolate reductase (Lactobacillus casei) (UniProt P00381); assay: Affinity for partially purified bacterial (Lactobacillus casei) dihydrofolate reductase; conditions: Lacticaseibacillus casei
# Mus musculus [15] = assay: Compound is evaluated for activity against L1210 leukemia in mice, at dose 160 mg/kg expressed as T/C=13/9; format: functional; method in brief: as §1
# L1210 [16] = assay: Compound is evaluated for increase in life span against L1210 leukemia in mice, at dose 80 mg/kg; format: functional; conditions: Mus musculus; method in brief: as §2
# L1210 [17] = assay: Compound is evaluated for increase in life span against L1210 leukemia in mice, at dose 160 mg/kg; format: functional; conditions: Mus musculus; method in brief: as §2
# L1210 [18] = assay: Compound is evaluated for activity against L1210 leukemia in mice, at dose 120 mg/kg; format: functional, Mus musculus; method in brief: as §1
# L1210 [19] = assay: Compound is evaluated for activity against L1210 leukemia in mice, at dose 40 mg/kg; format: functional, Mus musculus; method in brief: as §1
# Mus musculus [20] = assay: Compound is evaluated for activity against L1210 leukemia in mice, at dose 120 mg/kg expressed as T/C=23/9; format: functional; method in brief: as §1
# Mus musculus [21] = assay: Compound is evaluated for activity against L1210 leukemia in mice, at dose 80 mg/kg expressed as T/C=19/9; format: functional; method in brief: as §1
# L1210 [22] = assay: Compound is evaluated for percent increase in life span against L1210 leukemia in mice, at dose 40 mg/kg; format: functional; conditions: Mus musculus; method in brief: as §2
# L1210 [23] = assay: Compound is evaluated for percent increase in life span against L1210 leukemia in mice, at dose 120 mg/kg; format: functional; conditions: Mus musculus; method in brief: as §2
# [24] = molecular target: Dihydrofolate reductase (Lactobacillus casei) (UniProt P00381); assay: Compound is evaluated for binding to dihydrofolate reductase of Lactobacillus casei using kinetic assay; conditions: Lacticaseibacillus casei
# Mus musculus [25] = assay: Compound is evaluated for activity against L1210 leukemia in mice, at dose 40 mg/kg expressed as T/C= 13/9; format: functional; method in brief: as §1
# L1210 [26] = assay: Compound is evaluated for percent increase in life span against L1210 leukemia in mice, at dose 40 mg/kg in experiment 2; format: functional; conditions: Mus musculus; method in brief: as §2
# L1210 [27] = assay: Compound is evaluated for percent increase in life span against L1210 leukemia in mice, at dose 7.5 mg/kg in experiment 1; format: functional; conditions: Mus musculus; method in brief: as §2
# RBL-1 = assay: Compound was tested for the inhibition of growth of rat basophilic leukemia (RBL) cells; format: functional; conditions: read-out: ID50 (the source's name)
# Mus musculus [28] = assay: Compound was evaluated for activity against L1210 leukemia in mice, at dose 7.5 mg/kg expressed as T/C in experiment 1=14/10; format: functional; method in brief: as §1
# L1210 [29] = assay: Compound was evaluated for activity against L1210 leukemia in mice, at dose 7.5 mg/kg in experiment 1; format: functional, Mus musculus; method in brief: as §1
# Mus musculus [30] = assay: Compound is evaluated for activity against L1210 leukemia in mice, at dose 20 mg/kg expressed as T/C in experiment 2=16/9; format: functional; method in brief: as §1
# Mus musculus [31] = assay: Compound is evaluated for activity against L1210 leukemia in mice, at dose 15 mg/kg expressed as T/C in experiment 1=14/10; format: functional; method in brief: as §1
# L1210 [32] = assay: Compound is evaluated for percent increase in life span against L1210 leukemia in mice, at dose 20 mg/kg in experiment 2; format: functional; conditions: Mus musculus; method in brief: as §2
# L1210 [33] = assay: Compound is evaluated for activity against L1210 leukemia in mice, at dose 15 mg/kg in experiment 1; format: functional, Mus musculus; method in brief: as §1
# L1210 [34] = assay: Compound is evaluated for activity against L1210 leukemia in mice, at dose 20 mg/kg in experiment 2; format: functional, Mus musculus; method in brief: as §1
# Mus musculus [35] = assay: Compound is evaluated for activity against L1210 leukemia in mice, at dose 40 mg/kg expressed as T/C in experiment 2=12/9; format: functional; method in brief: as §1
# L1210 [36] = assay: Compound is evaluated for activity against L1210 leukemia in mice, at dose 40 mg/kg in experiment 2; format: functional, Mus musculus; method in brief: as §1
# L1210 [37] = assay: Compound is evaluated for percent increase in life span against L1210 leukemia in mice, at dose 15 mg/kg in experiment 1; format: functional; conditions: Mus musculus; method in brief: as §2
compound,measurement,setting,value
COc1ccc(CNC(=O)CCC(NC(=O)c2ccc(N(C)Cc3cnc4nc(N)nc(N)c4n3)cc2)C(=O)NCc2ccc(OC)cc2)cc1 (centres undefined),Median T/C,Mus musculus [1],15 days
same,ID50,[2],400 nM
same,inhibition at 10 µM,CCRF-CEM (Homo sapiens),44%
same,ILS at 160 mg/kg,L1210 [3],66%
same,MTX equivalent,L1210 [4],128 mg/kg
same,ID50,[5],130 nM
same,ILS at 80 mg/kg,L1210 [6],22%
same,IC50,CCRF-CEM [7],> 10000 nM
same,MTX equivalent,L1210 [8],64 mg/kg
same,IC50,L1210 [9],8200 nM
same,Median T/C,Mus musculus [10],11 days
CC(NC(=O)CCC(NC(=O)c1ccc(N(C)Cc2cnc3nc(N)nc(N)c3n2)cc1)C(=O)NC(C)c1ccccc1)c1ccccc1 (centres undefined),inhibition at 10 µM,CCRF-CEM (Homo sapiens),25%
same,IC50,L1210 [11],> 10000 nM
same,IC50,CCRF-CEM [12],> 10000 nM
same,ID50,[13],11 nM
same,ID50,[14],310 nM
CN(Cc1cnc2nc(N)nc(N)c2n1)c1ccc(C(=O)NC(CCC(=O)NCc2ccc(Cl)cc2)C(=O)NCc2ccc(Cl)cc2)cc1 (centres undefined),ID50,[2],2300 nM
same,MTX equivalent,L1210 [4],130 mg/kg
same,ID50,[5],180 nM
same,Median T/C,Mus musculus [15],13 days
same,IC50,CCRF-CEM [7],> 10000 nM
same,MTX equivalent,L1210 [8],65 mg/kg
same,IC50,L1210 [9],6600 nM
same,ILS at 80 mg/kg,L1210 [16],22%
same,Median T/C,Mus musculus [10],11 days
same,ILS at 160 mg/kg,L1210 [17],44%
CN(Cc1cnc2nc(N)nc(N)c2n1)c1ccc(C(=O)NC(CCC(=O)Nc2ccccc2)C(=O)Nc2ccccc2)cc1 (centres undefined),MTX equivalent,L1210 [18],90 mg/kg
same,MTX equivalent,L1210 [19],30 mg/kg
same,Median T/C,Mus musculus [20],23 days
same,ID50,[5],74 nM
same,Median T/C,Mus musculus [21],19 days
same,ILS at 80 mg/kg,L1210 [6],111%
same,ILS at 40 mg/kg,L1210 [22],44%
same,IC50,CCRF-CEM [7],3300 nM
same,MTX equivalent,L1210 [8],60 mg/kg
same,IC50,L1210 [9],410 nM
same,ILS at 120 mg/kg,L1210 [23],155%
same,ID50,[24],1100 nM
same,Median T/C,Mus musculus [25],13 days
CN(Cc1cnc2nc(N)nc(N)c2n1)c1ccc(C(=O)NC(CCC(=O)NN)C(=O)NN)cc1 (centres undefined),ILS at 40 mg/kg,L1210 [26],33%
same,ILS at 7.5 mg/kg,L1210 [27],40%
same,ID50,[2],360 nM
same,IC50,RBL-1,960 nM
same,Median T/C,Mus musculus [28],14 days
same,MTX equivalent,L1210 [29],7.1 mg/kg
same,Median T/C,Mus musculus [30],16 days
same,ID50,[5],20 nM
same,Median T/C,Mus musculus [31],14 days
same,ILS at 20 mg/kg,L1210 [32],77%
same,MTX equivalent,L1210 [33],14.2 mg/kg
same,IC50,CCRF-CEM [7],7500 nM
same,MTX equivalent,L1210 [34],18.8 mg/kg
same,IC50,L1210 [9],950 nM
same,Median T/C,Mus musculus [35],12 days
same,MTX equivalent,L1210 [36],37.6 mg/kg
same,ILS at 15 mg/kg,L1210 [37],40%
CN(Cc1cnc2nc(N)nc(N)c2n1)c1ccc(C(=O)NC(CCC(=O)N2CCCCC2)C(=O)N2CCCCC2)cc1 (centres undefined),ID50,[2],250 nM
same,ID50,[5],12 nM
same,IC50,L1210 [9],> 10000 nM
